Tested on: Plasmodium berghei
Experiment: Antimalarial activity against Plasmodium berghei infected in Swiss Webster mouse assessed as mouse survival rate at 0.4 mg/kg administered once daily via oral gavage for 4 consecutive days beginning 1 hr after infection measured on day 4 post infection relative to control
Format: functional
Conditions: not given
In short: (§1)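 Mice given an intraperitoneal injection of P. berghei-infected erythrocytes taken from a previously infected animal. Oral dosing once daily for 4 consecutive days, starting 1 h after infection. Vehicle: polyethylene glycol 300/propylene glycol/water (weight ratio 55/25/20). Percent survival recorded daily from day 4 to day 20. Chloroquine 30 mg/kg and vehicle-only groups served as controls.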

SMILES | survival at 0.4 mg/kg [%]
Cc1c(Oc2cnc(C(=O)N3CC(O)(C(C)C)C3)cn2)ccc2c1B(O)OC2 | 100

Tested on: Plasmodium berghei
Experiment: Antimalarial activity against Plasmodium berghei infected in Swiss Webster mouse assessed as mouse survival rate at 100 mg/kg administered once daily via oral gavage for 4 consecutive days beginning 1 hr after infection measured on day 6 post infection relative to control
Format: functional
Conditions: not given
In short: as §1

SMILES | survival at 100 mg/kg [%]
Cc1c(Oc2cnc(C(=O)N3CC(O)(C(C)C)C3)cn2)ccc2c1B(O)OC2 | 100

Tested on: Plasmodium berghei
Experiment: Antimalarial activity against Plasmodium berghei infected in Swiss Webster mouse assessed as mouse survival rate administered once daily via oral gavage for 4 consecutive days beginning 1 hr after infection measured on day 4 post infection
Format: functional
Conditions: not given
In short: as §1

SMILES | ED90 [mg/kg]
Cc1c(Oc2cnc(C(=O)N3CC(O)(C(C)C)C3)cn2)ccc2c1B(O)OC2 | 4.5

Tested on: Plasmodium berghei
Experiment: Antimalarial activity against Plasmodium berghei infected in Swiss Webster mouse assessed as mouse survival rate at 11 mg/kg administered once daily via oral gavage for 4 consecutive days beginning 1 hr after infection measured on day 4 post infection relative to control
Format: functional
Conditions: not given
In short: (§2)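 P. berghei-infected erythrocytes taken from a previously infected mouse were injected intraperitoneally. Oral dosing, once daily for 4 consecutive days, began 1 h after infection, in polyethylene glycol 300/propylene glycol/water (55/25/20 by weight). Chloroquine at 30 mg/kg was the positive control, with a vehicle-only group. Percent survival was recorded daily from day 4 to day 20.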

SMILES | survival at 11 mg/kg [%]
Cc1c(Oc2cnc(C(=O)N3CC(O)(C(C)C)C3)cn2)ccc2c1B(O)OC2 | 100

Tested on: Plasmodium berghei
Experiment: Antimalarial activity against Plasmodium berghei infected in Swiss Webster mouse assessed as mouse survival rate at 0.4 mg/kg administered once daily via oral gavage for 4 consecutive days beginning 1 hr after infection measured on day 7 post infection relative to control
Format: functional
Conditions: not given
In short: as §1

SMILES | survival at 0.4 mg/kg [%]
Cc1c(Oc2cnc(C(=O)N3CC(O)(C(C)C)C3)cn2)ccc2c1B(O)OC2 | 0

Tested on: Plasmodium berghei
Experiment: Antimalarial activity against Plasmodium berghei infected in Swiss Webster mouse assessed as mouse survival rate at 0.4 mg/kg administered once daily via oral gavage for 4 consecutive days beginning 1 hr after infection measured on day 6 post infection relative to control
Format: functional
Conditions: not given
In short: as §1

SMILES | survival at 0.4 mg/kg [%]
Cc1c(Oc2cnc(C(=O)N3CC(O)(C(C)C)C3)cn2)ccc2c1B(O)OC2 | 100

Tested on: Plasmodium berghei
Experiment: Antimalarial activity against Plasmodium berghei infected in Swiss Webster mouse assessed as mouse survival rate at 11 mg/kg administered once daily via oral gavage for 4 consecutive days beginning 1 hr after infection measured on day 5 post infection relative to control
Format: functional
Conditions: not given
In short: as §2

SMILES | survival at 11 mg/kg [%]
Cc1c(Oc2cnc(C(=O)N3CC(O)(C(C)C)C3)cn2)ccc2c1B(O)OC2 | 100

Tested on: Plasmodium berghei
Experiment: Antimalarial activity against Plasmodium berghei infected in Swiss Webster mouse assessed as mouse survival rate at 100 mg/kg administered once daily via oral gavage for 4 consecutive days beginning 1 hr after infection measured on day 8 post infection relative to control
Format: functional
Conditions: not given
In short: as §1

SMILES | survival at 100 mg/kg [%]
Cc1c(Oc2cnc(C(=O)N3CC(O)(C(C)C)C3)cn2)ccc2c1B(O)OC2 | 100

Tested on: Plasmodium falciparum
Experiment: Antimalarial activity against chloroquine-sensitive Plasmodium falciparum 3D7 infected in human erythrocytes assessed as reduction in [3H]-hypoxanthine incorporation preincubated for 24 hrs followed by [3H]-hypoxanthine addition measured after 24 hrs by scintillation counting method
Format: functional, cell-based
Conditions: not given
In short: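 P. falciparum 3D7 cultures were exposed to the compound for 48 h, with atovaquone as the reference control. IC50 was taken from three replicates.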

SMILES | IC50 [nM]
Cc1c(Oc2cnc(C(=O)N3CC(O)(C(C)C)C3)cn2)ccc2c1B(O)OC2 | 57

Tested on: Plasmodium berghei
Experiment: Antimalarial activity against Plasmodium berghei infected in Swiss Webster mouse assessed as mouse survival rate at 3.7 mg/kg administered once daily via oral gavage for 4 consecutive days beginning 1 hr after infection measured on day 7 post infection relative to control
Format: functional
Conditions: not given
In short: as §2

SMILES | survival at 3.7 mg/kg [%]
Cc1c(Oc2cnc(C(=O)N3CC(O)(C(C)C)C3)cn2)ccc2c1B(O)OC2 | 0

Tested on: Plasmodium berghei
Experiment: Antimalarial activity against Plasmodium berghei infected in Swiss Webster mouse assessed as mouse survival rate at 0.1 mg/kg administered once daily via oral gavage for 4 consecutive days beginning 1 hr after infection measured on day 4 post infection relative to control
Format: functional
Conditions: not given
In short: as §1

SMILES | survival at 0.1 mg/kg [%]
Cc1c(Oc2cnc(C(=O)N3CC(O)(C(C)C)C3)cn2)ccc2c1B(O)OC2 | 100

Tested on: Plasmodium berghei
Experiment: Antimalarial activity against Plasmodium berghei infected in Swiss Webster mouse assessed as mouse survival rate at 33 mg/kg administered once daily via oral gavage for 4 consecutive days beginning 1 hr after infection measured on day 8 post infection relative to control
Format: functional
Conditions: not given
In short: as §2

SMILES | survival at 33 mg/kg [%]
Cc1c(Oc2cnc(C(=O)N3CC(O)(C(C)C)C3)cn2)ccc2c1B(O)OC2 | 100

Tested on: Plasmodium berghei
Experiment: Antimalarial activity against Plasmodium berghei infected in Swiss Webster mouse assessed as mouse survival rate at 100 mg/kg administered once daily via oral gavage for 4 consecutive days beginning 1 hr after infection measured on day 10 post infection relative to control
Format: functional
Conditions: not given
In short: as §1

SMILES | survival at 100 mg/kg [%]
Cc1c(Oc2cnc(C(=O)N3CC(O)(C(C)C)C3)cn2)ccc2c1B(O)OC2 | 100

Tested on: Plasmodium berghei
Experiment: Antimalarial activity against Plasmodium berghei infected in Swiss Webster mouse assessed as mouse survival rate at 33 mg/kg administered once daily via oral gavage for 4 consecutive days beginning 1 hr after infection measured on day 11 post infection relative to control
Format: functional
Conditions: not given
In short: as §2

SMILES | survival at 33 mg/kg [%]
Cc1c(Oc2cnc(C(=O)N3CC(O)(C(C)C)C3)cn2)ccc2c1B(O)OC2 | 100

Tested on: Plasmodium berghei
Experiment: Antimalarial activity against Plasmodium berghei infected in Swiss Webster mouse assessed as mouse survival rate at 0.4 mg/kg administered once daily via oral gavage for 4 consecutive days beginning 1 hr after infection measured on day 5 post infection relative to control
Format: functional
Conditions: not given
In short: as §1

SMILES | survival at 0.4 mg/kg [%]
Cc1c(Oc2cnc(C(=O)N3CC(O)(C(C)C)C3)cn2)ccc2c1B(O)OC2 | 100

Tested on: Plasmodium berghei
Experiment: Antimalarial activity against Plasmodium berghei infected in Swiss Webster mouse assessed as mouse survival rate at 11 mg/kg administered once daily via oral gavage for 4 consecutive days beginning 1 hr after infection measured on day 7 post infection relative to control
Format: functional
Conditions: not given
In short: as §2

SMILES | survival at 11 mg/kg [%]
Cc1c(Oc2cnc(C(=O)N3CC(O)(C(C)C)C3)cn2)ccc2c1B(O)OC2 | 60

Tested on: Plasmodium falciparum
Experiment: Antimalarial activity against chloroquine-resistant Plasmodium falciparum W2 infected in human erythrocytes after 48 hrs by YOYO-1 dye based flow cytometric analysis
Format: functional, cell-based
Conditions: W2, 48 h
In short: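 P. falciparum W2 cultures were exposed to the compound for 48 h, with artemisinin and chloroquine as reference controls. IC50 was taken from two independent replicates.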

SMILES | IC50 [nM]
Cc1c(Oc2cnc(C(=O)N3CC(O)(C(C)C)C3)cn2)ccc2c1B(O)OC2 | 40.7

Tested on: Plasmodium berghei
Experiment: Antimalarial activity against Plasmodium berghei infected in Swiss Webster mouse assessed as mouse survival rate at 33 mg/kg administered once daily via oral gavage for 4 consecutive days beginning 1 hr after infection measured on day 4 post infection relative to control
Format: functional
Conditions: not given
In short: as §2

SMILES | survival at 33 mg/kg [%]
Cc1c(Oc2cnc(C(=O)N3CC(O)(C(C)C)C3)cn2)ccc2c1B(O)OC2 | 100

Tested on: Plasmodium berghei
Experiment: Antimalarial activity against Plasmodium berghei infected in Swiss Webster mouse assessed as mouse survival rate at 3.7 mg/kg administered once daily via oral gavage for 4 consecutive days beginning 1 hr after infection measured on day 6 post infection relative to control
Format: functional
Conditions: not given
In short: as §2

SMILES | survival at 3.7 mg/kg [%]
Cc1c(Oc2cnc(C(=O)N3CC(O)(C(C)C)C3)cn2)ccc2c1B(O)OC2 | 100

Tested on: Plasmodium berghei
Experiment: Antimalarial activity against Plasmodium berghei infected in Swiss Webster mouse assessed as mouse survival rate at 100 mg/kg administered once daily via oral gavage for 4 consecutive days beginning 1 hr after infection measured on day 14 post infection relative to control
Format: functional
Conditions: not given
In short: as §1

SMILES | survival at 100 mg/kg [%]
Cc1c(Oc2cnc(C(=O)N3CC(O)(C(C)C)C3)cn2)ccc2c1B(O)OC2 | 100

Tested on: Plasmodium berghei
Experiment: Antimalarial activity against Plasmodium berghei infected in Swiss Webster mouse assessed as mouse survival rate at 0.1 mg/kg administered once daily via oral gavage for 4 consecutive days beginning 1 hr after infection measured on day 5 post infection relative to control
Format: functional
Conditions: not given
In short: as §1

SMILES | survival at 0.1 mg/kg [%]
Cc1c(Oc2cnc(C(=O)N3CC(O)(C(C)C)C3)cn2)ccc2c1B(O)OC2 | 100

Tested on: Plasmodium berghei
Experiment: Antimalarial activity against Plasmodium berghei infected in Swiss Webster mouse assessed as mouse survival rate at 100 mg/kg administered once daily via oral gavage for 4 consecutive days beginning 1 hr after infection measured on day 9 post infection relative to control
Format: functional
Conditions: not given
In short: as §1

SMILES | survival at 100 mg/kg [%]
Cc1c(Oc2cnc(C(=O)N3CC(O)(C(C)C)C3)cn2)ccc2c1B(O)OC2 | 100

Tested on: Plasmodium berghei
Experiment: Antimalarial activity against Plasmodium berghei infected in Swiss Webster mouse assessed as mouse survival rate at 100 mg/kg administered once daily via oral gavage for 4 consecutive days beginning 1 hr after infection measured on day 5 post infection relative to control
Format: functional
Conditions: not given
In short: as §1

SMILES | survival at 100 mg/kg [%]
Cc1c(Oc2cnc(C(=O)N3CC(O)(C(C)C)C3)cn2)ccc2c1B(O)OC2 | 100

Tested on: Plasmodium berghei
Experiment: Antimalarial activity against Plasmodium berghei infected in Swiss Webster mouse assessed as mouse survival rate at 0.1 mg/kg administered once daily via oral gavage for 4 consecutive days beginning 1 hr after infection measured on day 7 post infection relative to control
Format: functional
Conditions: not given
In short: as §1

SMILES | survival at 0.1 mg/kg [%]
Cc1c(Oc2cnc(C(=O)N3CC(O)(C(C)C)C3)cn2)ccc2c1B(O)OC2 | 0

Tested on: Plasmodium berghei
Experiment: Antimalarial activity against Plasmodium berghei infected in Swiss Webster mouse assessed as mouse survival rate at 3.7 mg/kg administered once daily via oral gavage for 4 consecutive days beginning 1 hr after infection measured on day 5 post infection relative to control
Format: functional
Conditions: not given
In short: as §2

SMILES | survival at 3.7 mg/kg [%]
Cc1c(Oc2cnc(C(=O)N3CC(O)(C(C)C)C3)cn2)ccc2c1B(O)OC2 | 100
